Data from ChEMBL document CHEMBL4311935, “Synthesis and antitumor activity of fluorouracil - oleanolic acid/ursolic acid/glycyrrhetinic acid conjugates” (Medchemcomm, 2019).
Calls of active or inactive are those of the source. The rule behind the calls is not given here.

How the values were obtained:
L02 = assay: Cytotoxicity against human LO2 cells assessed as cell growth inhibition after 48 hrs by MTT assay; type: cell-based; settings: L02, 48 h
A549 [1] = assay: Induction of cell cycle arrest in human A549 cells assessed as accumulation at G2 phase at 20 uM after 48 hrs by RNase/propidium iodide staining based flow cytometry analysis (reference value: 5.14 %); type: functional
In short: (§1)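 A549 cells were grown in dishes for 24 h, then treated at 0, 10, 15 or 20 μM for 48 h. Cells were washed in cold PBS, fixed in cold 75% ethanol and held at −20 °C for 36 h. They were then treated with RNase A (100 μg mL–1) for 30 min and stained with propidium iodide (1 mg mL–1 stock) for 10 min in the dark before flow cytometry.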

A549 [2] = assay: Induction of apoptosis in human A549 cells assessed as activation of caspase-8 at 10 uM using FITC-DEVD-FMK as substrate after 48 hrs by flow cytometric analysis (reference value: 9.76 %); type: functional
A549 [3] = assay: Induction of cell cycle arrest in human A549 cells assessed as accumulation at G2 phase at 15 uM after 48 hrs by RNase/propidium iodide staining based flow cytometry analysis (reference value: 5.14 %); type: functional; in short: as §1
A549 [4] = assay: Induction of apoptosis in human A549 cells assessed as stimulation of intracellular calcium influx by measuring fluorescence intensity at 10 to 15 uM after 48 hrs by Fluo-3/AM probe based flow cytometry analysis; type: functional, cell-based
In short: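 Cells were seeded in six-well plates for 24 h, then treated at 0, 10 or 15 μM for 48 h. They were harvested, washed three times in serum-free RPMI 1640 and loaded with Fluo-3 AM (0.5 μM) for 60 min. After two washes and resuspension in serum-free medium, fluorescence was measured immediately by flow cytometry.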

A549 [5] = assay: Induction of cell cycle arrest in human A549 cells assessed as accumulation at S phase at 10 uM after 48 hrs by RNase/propidium iodide staining based flow cytometry analysis (reference value: 24.23 %); type: functional; in short: as §1
A549 [6] = assay: Induction of apoptosis in human A549 cells assessed as late apoptotic cells at 10 uM after 48 hrs by AnnexinV-FITC/propidium iodide staining based flow cytometry analysis (reference value: 4.19 %); type: functional
A549 [7] = assay: Induction of apoptosis in human A549 cells assessed as activation of caspase-3 at 20 uM using FITC-DEVD-FMK as substrate after 48 hrs by flow cytometric analysis (reference value: 5.99 %); type: functional
A549 [8] = assay: Induction of cell cycle arrest in human A549 cells assessed as accumulation at G1 phase at 20 uM after 48 hrs by RNase/propidium iodide staining based flow cytometry analysis (reference value: 70.63 %); type: functional; in short: as §1
Bel-7402 = assay: Cytotoxicity against human Bel7402 cells assessed as cell growth inhibition after 48 hrs by MTT assay; type: functional, cell-based; settings: Bel-7402, 48 h
A549 [9] = assay: Induction of apoptosis in human A549 cells assessed as early apoptotic cells at 20 uM after 48 hrs by AnnexinV-FITC/propidium iodide staining based flow cytometry analysis (reference value: 0.99 %); type: functional
A549 [10] = assay: Induction of cell cycle arrest in human A549 cells assessed as accumulation at S phase at 15 uM after 48 hrs by RNase/propidium iodide staining based flow cytometry analysis (reference value: 24.23 %); type: functional; in short: as §1
A549 [11] = assay: Induction of apoptosis in human A549 cells assessed as early apoptotic cells at 15 uM after 48 hrs by AnnexinV-FITC/propidium iodide staining based flow cytometry analysis (reference value: 0.99 %); type: functional
A549 [12] = assay: Induction of apoptosis in human A549 cells assessed as activation of caspase-3 at 15 uM using FITC-DEVD-FMK as substrate after 48 hrs by flow cytometric analysis (reference value: 5.99 %); type: functional
A549 [13] = assay: Induction of apoptosis in human A549 cells assessed as early apoptotic cells at 10 uM after 48 hrs by AnnexinV-FITC/propidium iodide staining based flow cytometry analysis (reference value: 0.99 %); type: functional
A549 [14] = assay: Induction of apoptosis in human A549 cells assessed as stimulation of ROS generation at 25 uM after 48 hrs by DCFH-DA staining-based flow cytometric analysis (reference value: 42.5 %); type: functional
A549 [15] = assay: Induction of apoptosis in human A549 cells assessed as stimulation of ROS generation at 20 uM after 48 hrs by DCFH-DA staining-based flow cytometric analysis (reference value: 42.5 %); type: functional
Bel7402/5-FU = assay: Cytotoxicity against human Bel7402/5-FU cells assessed as cell growth inhibition after 48 hrs by MTT assay; type: functional, cell-based
NCI/ADR-RES = assay: Cytotoxicity against human MCF7/ADR cells assessed as cell growth inhibition after 48 hrs by MTT assay; type: functional, cell-based
A549 [16] = assay: Induction of apoptosis in human A549 cells assessed as late apoptotic cells at 15 uM after 48 hrs by AnnexinV-FITC/propidium iodide staining based flow cytometry analysis (reference value: 4.19 %); type: functional
MCF7 = assay: Cytotoxicity against human MCF7 cells assessed as cell growth inhibition after 48 hrs by MTT assay; type: functional, cell-based; settings: MCF7, 48 h
A549 [17] = assay: Induction of apoptosis in human A549 cells assessed as activation of caspase-8 at 15 uM using FITC-DEVD-FMK as substrate after 48 hrs by flow cytometric analysis (reference value: 9.76 %); type: functional
A549 [18] = assay: Induction of apoptosis in human A549 cells assessed as activation of caspase-8 at 20 uM using FITC-DEVD-FMK as substrate after 48 hrs by flow cytometric analysis (reference value: 9.76 %); type: functional
A549 [19] = assay: Induction of cell cycle arrest in human A549 cells assessed as accumulation at S phase at 20 uM after 48 hrs by RNase/propidium iodide staining based flow cytometry analysis (reference value: 24.23 %); type: functional; in short: as §1
A549 [20] = assay: Induction of apoptosis in human A549 cells assessed as activation of caspase-3 at 10 uM using FITC-DEVD-FMK as substrate after 48 hrs by flow cytometric analysis (reference value: 5.99 %); type: functional
A549 [21] = assay: Induction of cell cycle arrest in human A549 cells assessed as accumulation at G1 phase at 15 uM after 48 hrs by RNase/propidium iodide staining based flow cytometry analysis (reference value: 70.63 %); type: functional; in short: as §1
K562/Adr = assay: Cytotoxicity against human K562/ADR cells assessed as cell growth inhibition after 48 hrs by MTT assay; type: functional, cell-based
A549 [22] = assay: Induction of cell cycle arrest in human A549 cells assessed as accumulation at G2 phase at 10 uM after 48 hrs by RNase/propidium iodide staining based flow cytometry analysis (reference value: 5.14 %); type: functional; in short: as §1
A549/TR = assay: Cytotoxicity against human A549/T cells assessed as cell growth inhibition after 48 hrs by MTT assay; type: functional, cell-based
A549 [23] = assay: Induction of apoptosis in human A549 cells assessed as late apoptotic cells at 20 uM after 48 hrs by AnnexinV-FITC/propidium iodide staining based flow cytometry analysis (reference value: 4.19 %); type: functional
A549 [24] = assay: Cytotoxicity against human A549 cells assessed as cell growth inhibition after 48 hrs by MTT assay; type: functional, cell-based; settings: A549, 48 h
A549 [25] = assay: Induction of cell cycle arrest in human A549 cells assessed as accumulation at G1 phase at 10 uM after 48 hrs by RNase/propidium iodide staining based flow cytometry analysis (reference value: 70.63 %); type: functional; in short: as §1
K562 = assay: Cytotoxicity against human K562 cells assessed as cell growth inhibition after 48 hrs by MTT assay; type: functional, cell-based; settings: K562, 48 h

Structure (SMILES): CC1(C)[C@@H](O)CC[C@]2(C)[C@H]3C(=O)C=C4[C@@H]5C[C@@](C)(C(=O)OCCCCCCCCn6cc(F)c(=O)[nH]c6=O)CC[C@]5(C)CC[C@@]4(C)[C@]3(C)CC[C@@H]12
- IC50 (L02): 20.9 µM
- Activity (A549 [1]): 2.81%
- Activity (A549 [2]): 9.26%
- Activity (A549 [3]): 4.27%
- Activity (A549 [4]): Active
- Activity (A549 [5]): 20.81%
- Activity (A549 [6]): 5.43%
- Activity (A549 [7]): 64.7%
- Activity (A549 [8]): 92.18%
- IC50 (Bel-7402): 21 µM
- Activity (A549 [9]): 3.5%
- Activity (A549 [10]): 19.66%
- Activity (A549 [11]): 2.71%
- Activity (A549 [12]): 50.9%
- Activity (A549 [13]): 1.61%
- Activity (A549 [14]): 34.9%
- Activity (A549 [15]): 40.5%
- IC50 (Bel7402/5-FU): 19.8 µM
- IC50 (NCI/ADR-RES): 23.4 µM
- Activity (A549 [16]): 31.91%
- IC50 (MCF7): 12.9 µM
- Activity (A549 [17]): 12.7%
- Activity (A549 [18]): 32.4%
- Activity (A549 [19]): 5.01%
- Activity (A549 [20]): 24.5%
- Activity (A549 [21]): 76.07%
- IC50 (K562/Adr): 27 µM
- Activity (A549 [22]): 5.58%
- IC50 (A549/TR): 20.7 µM
- Activity (A549 [23]): 46.4%
- IC50 (A549 [24]): 15.7 µM
- Activity (A549 [25]): 73.61%
- IC50 (K562): 9.8 µM
